Where a name gives a salt, the structure may show the parent alone.
Columns and labels:
[1] = Cytotoxicity against human QG56 cells assessed as decrease in cell viability after 48 hrs by MTT assay; assay type: functional, cell-based; details: QG-56, 48 h
Procedure, shortened: (§1)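 Cells seeded at 2 x 10^3 per well in MEM with 10% FBS and left to attach for 24 h. Exposed 48 h to 5, 10, 20, 50, 100 and 200 µM (printed µM/mL). Controls got medium with 0.2% DMSO. Duplicate treatments. After PBS wash, MTT (stock 1 mg/mL) added for 4 h at 37 °C. Formazan dissolved in DMSO and OD read at 590 nm.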

[2] = Antioxidant activity assessed as DPPH free radical scavenging activity at 50 uM incubated in dark for 20 mins relative to control; assay type: functional
Procedure, shortened: (§2)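 Compounds dissolved in DMSO and diluted in 100 mM Tris–HCl (pH 7.4). DPPH (0.1 mM in methanol) added with vigorous shaking, then held in the dark at room temperature for 20 min. Absorbance read at 517 nm with DMSO baseline correction. Compound-free control prepared the same way. Run in triplicate.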

[3] = Antioxidant activity assessed as DPPH free radical scavenging activity at 20 uM incubated in dark for 20 mins relative to control; assay type: functional; procedure, shortened: as §2
[4] = Antioxidant activity assessed as DPPH free radical scavenging activity at 10 uM incubated in dark for 20 mins relative to control; assay type: functional; procedure, shortened: as §2
[5] = Antioxidant activity assessed as DPPH free radical scavenging activity at 2 uM incubated in dark for 20 mins relative to control; assay type: functional; procedure, shortened: as §2
[6] = Antioxidant activity assessed as nitric oxide radical scavenging activity at 50 uM incubated in dark for 20 mins relative to control; assay type: functional
[7] = Antioxidant activity assessed as nitric oxide radical scavenging activity at 20 uM incubated in dark for 20 mins relative to control; assay type: functional
[8] = Antioxidant activity assessed as nitric oxide radical scavenging activity at 10 uM incubated in dark for 20 mins relative to control; assay type: functional
[9] = Antioxidant activity assessed as nitric oxide radical scavenging activity at 2 uM incubated in dark for 20 mins relative to control; assay type: functional
[10] = Cytotoxicity against human HeLa cells assessed as decrease in cell viability after 48 hrs by MTT assay; assay type: functional, cell-based; procedure, shortened: as §1
[11] = Cytotoxicity against human HCT116 cells assessed as decrease in cell viability after 48 hrs by MTT assay; assay type: functional, cell-based; details: HCT-116, 48 h; procedure, shortened: as §1

COc1cc(/C=C/C(=O)C2=C(/C=C/c3ccc(O)c(OC)c3)NC(=O)NC2c2ccccc2O)ccc1O (stereo not drawn)
IC50 [1]: 100 µM | Activity [2]: 88.9% | Activity [3]: 81% | Activity [4]: 73.6% | Activity [5]: 33.6% | Activity [6]: 88% | Activity [7]: 80.9% | Activity [8]: 71% | Activity [9]: 29.9% | IC50 [10]: 50 µM | IC50 [11]: 100 µM

COc1cc(/C=C/C(=O)C2=C(/C=C/c3ccc(O)c(OC)c3)NC(=O)NC2c2ccccc2Cl)ccc1O (stereo not drawn)
IC50 [1]: 100 µM | Activity [2]: 55.5% | Activity [3]: 46% | Activity [4]: 40% | Activity [5]: 20.2% | Activity [6]: 56% | Activity [7]: 38.7% | Activity [8]: 23% | Activity [9]: 16.6% | IC50 [10]: 100 µM | IC50 [11]: 50 µM

COc1cc(/C=C/C(=O)C2=C(/C=C/c3ccc(O)c(OC)c3)NC(=S)NC2c2ccc(N(C)C)cc2)ccc1O (stereo not drawn)
IC50 [1]: 25 µM | Activity [2]: 89.5% | Activity [3]: 83% | Activity [4]: 72% | Activity [5]: 30.2% | Activity [6]: 84% | Activity [7]: 72.1% | Activity [8]: 59% | Activity [9]: 32.3% | IC50 [10]: 12.5 µM | IC50 [11]: 12.5 µM

COc1cc(/C=C/C(=O)C2=C(/C=C/c3ccc(O)c(OC)c3)NC(=O)NC2c2ccc(O)cc2)ccc1O (stereo not drawn)
IC50 [1]: 50 µM | Activity [2]: 90.3% | Activity [3]: 84.6% | Activity [4]: 75% | Activity [5]: 25% | Activity [6]: 86.2% | Activity [7]: 80.1% | Activity [8]: 72% | Activity [9]: 33.3% | IC50 [10]: 25 µM | IC50 [11]: 100 µM

COc1cc(/C=C/C(=O)C2=C(/C=C/c3ccc(O)c(OC)c3)NC(=S)NC2c2ccccc2)ccc1O (stereo not drawn)
IC50 [1]: 100 µM | Activity [2]: 48% | Activity [3]: 38% | Activity [4]: 26.5% | Activity [5]: 15.5% | Activity [6]: 50.4% | Activity [7]: 36.6% | Activity [8]: 22% | Activity [9]: 16.6% | IC50 [10]: 25 µM | IC50 [11]: 100 µM

COc1cccc2c1C(=O)c1c(O)c3c(c(O)c1C2=O)C[C@@](O)(C(=O)CO)C[C@@H]3O[C@H]1C[C@H](N)[C@H](O)[C@H](C)O1 [DOXORUBICIN HYDROCHLORIDE]
IC50 [1]: 2.5 µM | IC50 [10]: 2.5 µM | IC50 [11]: 5 µM

COc1cc(/C=C/C(=O)CC(=O)/C=C/c2ccc(O)c(OC)c2)ccc1O [CURCUMIN]
IC50 [1]: 100 µM | Activity [2]: 50.2% | Activity [3]: 42.2% | Activity [4]: 33.2% | Activity [5]: 6% | Activity [6]: 59.9% | Activity [7]: 36.5% | Activity [8]: 22.2% | Activity [9]: 12.2% | IC50 [10]: 50 µM | IC50 [11]: 50 µM

COc1cc(/C=C/C(=O)C2=C(/C=C/c3ccc(O)c(OC)c3)NC(=O)NC2c2ccc(N(C)C)cc2)ccc1O (stereo not drawn)
IC50 [1]: 12.5 µM | Activity [2]: 56% | Activity [3]: 48% | Activity [4]: 37.6% | Activity [5]: 17.9% | Activity [6]: 89.2% | Activity [7]: 82.2% | Activity [8]: 69.9% | Activity [9]: 28.2% | IC50 [10]: 25 µM | IC50 [11]: 12.5 µM

COc1cc(/C=C/C(=O)C2=C(/C=C/c3ccc(O)c(OC)c3)NC(=S)NC2c2ccc(C)cc2)ccc1O (stereo not drawn)
IC50 [1]: 12.5 µM | Activity [2]: 62% | Activity [3]: 51% | Activity [4]: 43.2% | Activity [5]: 15.5% | Activity [6]: 41% | Activity [7]: 30% | Activity [8]: 19.9% | Activity [9]: 10.2% | IC50 [10]: 25 µM | IC50 [11]: 50 µM

COc1cc(/C=C/C(=O)C2=C(/C=C/c3ccc(O)c(OC)c3)NC(=O)NC2c2c(Cl)cccc2Cl)ccc1O (stereo not drawn)
IC50 [1]: 100 µM | Activity [2]: 43.2% | Activity [3]: 31.9% | Activity [4]: 19.2% | Activity [5]: 11.2% | Activity [6]: 44.2% | Activity [7]: 33% | Activity [8]: 20% | Activity [9]: 11.2% | IC50 [10]: 25 µM | IC50 [11]: 50 µM

COc1cc(/C=C/C(=O)C2=C(/C=C/c3ccc(O)c(OC)c3)NC(=O)NC2c2cccc([N+](=O)[O-])c2)ccc1O (stereo not drawn)
IC50 [1]: 25 µM | Activity [2]: 71% | Activity [3]: 66.3% | Activity [4]: 51.2% | Activity [5]: 17% | Activity [6]: 48% | Activity [7]: 33% | Activity [8]: 19.9% | Activity [9]: 10.2% | IC50 [10]: 100 µM | IC50 [11]: 50 µM

COc1cc(/C=C/C(=O)C2=C(/C=C/c3ccc(O)c(OC)c3)NC(=S)NC2c2ccccc2Cl)ccc1O (stereo not drawn)
IC50 [1]: 50 µM | Activity [2]: 60% | Activity [3]: 56.6% | Activity [4]: 43.2% | Activity [5]: 16.2% | Activity [6]: 55.6% | Activity [7]: 39.2% | Activity [8]: 21.2% | Activity [9]: 15.5% | IC50 [10]: 50 µM | IC50 [11]: 100 µM

COc1cc(/C=C/C(=O)C2=C(/C=C/c3ccc(O)c(OC)c3)NC(=O)NC2c2ccccc2)ccc1O (stereo not drawn)
IC50 [1]: 50 µM | Activity [2]: 40.2% | Activity [3]: 38.2% | Activity [4]: 26.4% | Activity [5]: 15.2% | Activity [6]: 50.2% | Activity [7]: 31% | Activity [8]: 20% | Activity [9]: 10.5% | IC50 [10]: 100 µM | IC50 [11]: 25 µM

COc1cc(/C=C/C(=O)C2=C(/C=C/c3ccc(O)c(OC)c3)NC(=O)NC2c2ccc(C)cc2)ccc1O (stereo not drawn)
IC50 [1]: 100 µM | Activity [2]: 46% | Activity [3]: 38.2% | Activity [4]: 29.9% | Activity [5]: 17.2% | Activity [6]: 52.2% | Activity [7]: 36.3% | Activity [8]: 23.9% | Activity [9]: 15.5% | IC50 [10]: 100 µM | IC50 [11]: 12.5 µM

COc1cc(/C=C/C(=O)C2=C(/C=C/c3ccc(O)c(OC)c3)NC(=S)NC2c2c(Cl)cccc2Cl)ccc1O (stereo not drawn)
IC50 [1]: 100 µM | Activity [2]: 50.2% | Activity [3]: 43.2% | Activity [4]: 29% | Activity [5]: 17.7% | Activity [6]: 50% | Activity [7]: 33.9% | Activity [8]: 20.2% | Activity [9]: 15% | IC50 [10]: 100 µM | IC50 [11]: 50 µM

COc1cc(/C=C/C(=O)C2=C(/C=C/c3ccc(O)c(OC)c3)NC(=S)NC2c2ccccc2O)ccc1O (stereo not drawn)
IC50 [1]: 50 µM | Activity [2]: 86.3% | Activity [3]: 72.3% | Activity [4]: 60.2% | Activity [5]: 25% | Activity [6]: 88.5% | Activity [7]: 79.9% | Activity [8]: 70.8% | Activity [9]: 34% | IC50 [10]: 25 µM | IC50 [11]: 100 µM

Source: ChEMBL document CHEMBL3856222, “Design, structure activity relationship, cytotoxicity and evaluation of antioxidant activity of curcumin derivatives/analogues” (Eur J Med Chem, 2016)
